Test results from ChEMBL document CHEMBL1143924, “Discovery of 2-amino-6-carboxamidobenzothiazoles as potent Lck inhibitors” (Bioorg Med Chem Lett, 2008).

Experiments:
Format in all cases: functional, cell-based
BaF3 [1] = experiment: Antiproliferative activity against Lck transformed mouse BaF3 cells after 48 hrs by luciferase assay; settings: BaF3, 48 h
Procedure, shortened: (§1)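 BaF3 cells transformed with the named kinase, 25,000 cells per well, exposed to serial inhibitor dilutions or DMSO for 48 h. Luciferase expression, read by Bright-Glo luminescence, served as the measure of proliferation/survival.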

BaF3 [2] = experiment: Antiproliferative activity against Lyn transformed mouse BaF3 cells; procedure, shortened: as §1
BaF3 [3] = experiment: Antiproliferative activity against JAK3 transformed mouse BaF3 cells; procedure, shortened: as §1
BaF3 [4] = experiment: Antiproliferative activity against KDR transformed mouse BaF3 cells; procedure, shortened: as §1
BaF3 [5] = experiment: Antiproliferative activity against Src transformed mouse BaF3 cells; procedure, shortened: as §1
BaF3 [6] = experiment: Antiproliferative activity against FLT3 transformed mouse BaF3 cells; procedure, shortened: as §1
BaF3 [7] = experiment: Antiproliferative activity against Sky transformed mouse BaF3 cells; procedure, shortened: as §1
BaF3 [8] = experiment: Antiproliferative activity against Alk transformed mouse BaF3 cells; procedure, shortened: as §1
BaF3 [9] = experiment: Antiproliferative activity against FGFR3 transformed mouse BaF3 cells; procedure, shortened: as §1
BaF3 [10] = experiment: Antiproliferative activity against InsR transformed mouse BaF3 cells; procedure, shortened: as §1
Jurkat [11] = experiment: Inhibition of ant-CD3+CD28 antibodies induced IL2 promoter activity in human Jurkat cells after 5 hrs
Procedure, shortened: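 Wells coated with anti-mouse IgG in sodium bicarbonate buffer, then loaded with OKT3 (mouse anti-human CD3) and mouse anti-human CD28 antibodies, then washed. Jurkat cells carrying IL-2 promoter-driven luciferase, 100,000 per well, incubated 5 h on the bound antibodies. Luciferase read-out by Bright-Glo.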

Jurkat [12] = experiment: Inhibition of phorbol myristate acetate and ionomycin induced IL2 promoter activity in human Jurkat cells after 5 hrs
Procedure, shortened: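 Jurkat IL-2 promoter-luciferase cells, 50,000 per well, stimulated with PMA plus ionomycin, added as an equal volume of solution containing PMA at 40 ng/mL (concentration before mixing). IL-2 promoter activity read as luciferase signal by Bright-Glo.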

Row | SMILES | IC50 (BaF3 [1]) | other results
1 | COc1ccc(OC(=O)Nc2nc3ccc(C(=O)Nc4cc(NC(=O)c5cccc(C(F)(F)F)c5)ccc4C)cc3s2)cc1 | 131 nM | –
2 | Cc1ccc(NC(=O)c2cccc(C(F)(F)F)c2)cc1NC(=O)c1ccc2nc(NCCCN3CCOCC3)sc2c1 | 78 nM | –
3 | CCNC(=O)Nc1nc2ccc(C(=O)Nc3cc(NC(=O)c4ccc(Cl)c(C(F)(F)F)c4)ccc3C)cc2s1 | 50 nM | –
4 | Cc1cc(Br)c(NC(=O)c2cccc(C(F)(F)F)c2)cc1NC(=O)c1ccc2nc(NCCN3CCOCC3)sc2c1 | 2100 nM | –
5 | CNC(=O)Nc1nc2ccc(C(=O)Nc3cc(NC(=O)c4cccc(C(F)(F)F)c4)ccc3C)cc2s1 | 21 nM | IC50 (BaF3 [2]): 94 nM; IC50 (BaF3 [3]): 5010 nM; IC50 (BaF3 [4]): 1610 nM; IC50 (BaF3 [5]): 301 nM; IC50 (BaF3 [6]): 3140 nM; IC50 (BaF3 [7]): 1100 nM; IC50 (BaF3 [8]): 1630 nM; IC50 (BaF3 [9]): 1980 nM; IC50 (BaF3 [10]): 1280 nM
6 | CCNC(=O)Nc1nc2ccc(C(=O)Nc3cc(NC(=O)c4cc(-n5cnc(C)c5)cc(C(F)(F)F)c4)ccc3C)cc2s1 | 15 nM | –
7 | Cc1ccc(NC(=O)c2cccc(C(F)(F)F)c2)cc1NC(=O)c1ccc2nc(NCCN3CCN(C)CC3)sc2c1 | 58 nM | –
8 | Cc1ccc(NC(=O)c2cccc(C(F)(F)F)c2)cc1NC(=O)c1ccc2nc(Nc3cnccn3)sc2c1 | 4 nM | –
9 | Cc1ccc(NC(=O)c2cccc(C(F)(F)F)c2)cc1NC(=O)c1ccc2nc(NC(=O)Nc3cccnc3)sc2c1 | 125 nM | –
10 | Cc1ccnc(Nc2nc3ccc(C(=O)Nc4cc(NC(=O)c5cccc(C(F)(F)F)c5)ccc4C)cc3s2)c1 | 16 nM | –
11 | Cc1ccc(NC(=O)c2cccc(C(F)(F)F)c2)cc1NC(=O)c1ccc2nc(N(C)C(=O)OC(C)(C)C)sc2c1 | 955 nM | –
12 | CCNC(=O)Nc1nc2ccc(C(=O)Nc3cc(NC(=O)c4ccc(C(C)(C)C)s4)ccc3C)cc2s1 | 12 nM | –
13 | Cc1ccc(NC(=O)c2cccc(C(F)(F)F)c2)cc1NC(=O)c1ccc2nc(NC(=O)OC(C)(C)C)sc2c1 | 36 nM | –
14 | CCNC(=O)Nc1nc2ccc(C(=O)Nc3cc(NC(=O)c4cccc(OC)c4)ccc3C)cc2s1 | 158 nM | –
15 | CCNC(=O)Nc1nc2ccc(C(=O)Nc3cc(NC(=O)c4ccnc(C(C)(C)C)c4)ccc3C)cc2s1 | 9 nM | –
16 | CCNC(=O)Nc1nc2ccc(C(=O)Nc3cc(NC(=O)c4cc(N5CCN(C)CC5)cc(C(F)(F)F)c4)ccc3C)cc2s1 | 19 nM | –
17 | CCNC(=O)Nc1nc2ccc(C(=O)Nc3cc(NC(=O)c4cccc(Cl)c4)ccc3C)cc2s1 | 104 nM | –

Row | SMILES | IC50 (BaF3 [1]) | other results
18 | Cc1ccc(NC(=O)c2cccc(C(F)(F)F)c2)cc1NC(=O)c1ccc2nc(NC(=O)Oc3ccccc3)sc2c1 | 112 nM | –
19 | CCNC(=O)Nc1nc2ccc(C(=O)Nc3cc(NC(=O)c4cc(F)cc(C(F)(F)F)c4)ccc3C)cc2s1 | 7 nM | –
20 | Cc1ccc(NC(=O)c2cccc(C(F)(F)F)c2)cc1NC(=O)c1ccc2nc(NC(=O)OC(C)C)sc2c1 | 30 nM | IC50 (BaF3 [2]): 268 nM; IC50 (BaF3 [3]): > 10000 nM; IC50 (BaF3 [4]): 3280 nM; IC50 (BaF3 [5]): 517 nM; IC50 (BaF3 [6]): > 10000 nM; IC50 (BaF3 [7]): 2440 nM; IC50 (BaF3 [8]): 6110 nM; IC50 (BaF3 [9]): 12600 nM; IC50 (BaF3 [10]): 13500 nM
21 | Cc1ccc(NC(=O)c2cccc(C(F)(F)F)c2)cc1NC(=O)c1ccc2nc(N)sc2c1 | 170 nM | –
22 | Cc1ccc(NC(=O)c2cccc(C(F)(F)F)c2)cc1NC(=O)c1ccc2nc(NC(=O)NC3CCCC3)sc2c1 | 16 nM | IC50 (Jurkat [11]): 62 nM; IC50 (Jurkat [12]): 812 nM
23 | CCNC(=O)Nc1nc2ccc(C(=O)Nc3cc(NC(=O)c4cccc(C)c4)ccc3C)cc2s1 | 112 nM | –
24 | COCCOC(=O)Nc1nc2ccc(C(=O)Nc3cc(NC(=O)c4cccc(C(F)(F)F)c4)ccc3C)cc2s1 | 8 nM | IC50 (Jurkat [11]): 12 nM; IC50 (Jurkat [12]): 438 nM
25 | CCNC(=O)Nc1nc2ccc(C(=O)Nc3cc(NC(=O)c4cccc(C(F)(F)F)c4)ccc3C)cc2s1 | 16 nM | IC50 (Jurkat [11]): 44 nM; IC50 (Jurkat [12]): 373 nM
26 | CCNC(=O)Nc1nc2ccc(C(=O)Nc3cc(C(=O)Nc4cccc(C(F)(F)F)c4)ccc3C)cc2s1 | 118 nM | –
27 | Cc1ccc(NC(=O)c2cccc(C(F)(F)F)c2)cc1NC(=O)c1ccc2nc(NC(=O)Nc3ccccc3)sc2c1 | 94 nM | –
28 | Cc1cc(C)nc(Nc2nc3ccc(C(=O)Nc4cc(NC(=O)c5cccc(C(F)(F)F)c5)ccc4C)cc3s2)n1 | 53 nM | –
29 | CCNC(=O)N(C)c1nc2ccc(C(=O)Nc3cc(NC(=O)c4cccc(C(F)(F)F)c4)ccc3C)cc2s1 | > 10000 nM | –
30 | Cc1ccc(NC(=O)c2cccc(C(F)(F)F)c2)cc1NC(=O)c1ccc2nc(NCCCN(C)C)sc2c1 | 81 nM | –
31 | COC(=O)Nc1nc2ccc(C(=O)Nc3cc(NC(=O)c4cccc(C(F)(F)F)c4)ccc3C)cc2s1 | 30 nM | IC50 (Jurkat [11]): 36 nM; IC50 (Jurkat [12]): 851 nM
32 | Cc1ccc(C(=O)Nc2cccc(C(F)(F)F)c2)cc1NC(=O)c1ccc2nc(NC(=O)NC3CCCC3)sc2c1 | 139 nM | –
33 | Cc1cc(Nc2nc3ccc(C(=O)Nc4cc(NC(=O)c5cccc(C(F)(F)F)c5)ccc4C)cc3s2)no1 | 8 nM | –
34 | Cc1cc(Nc2nc3ccc(C(=O)Nc4cc(NC(=O)c5cccc(C(F)(F)F)c5)ccc4C)cc3s2)nc(C)n1 | 0.6 nM | –
